According to ChEMBL document CHEMBL1138484, “Synthesis and antiviral activity of 7-benzyl-4-hydroxy-1,5-naphthyridin-2(1H)-one HIV integrase inhibitors” (J Med Chem, 2009):
pIC50: −log10 of the molar value.

Tests used:
MT4 [1] = assay: Cytotoxicity against human MT4 cells up to =>7 uM after 5 days by MTS assay; type: cell-based; settings: mt4, 120 h
Outline: (§1)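 MT-4 cells in RPMI with 15% FBS, 10% T-cell growth factor and 10 µg/mL gentamicin, cultured 5 days at 37 °C, 5% CO₂. Compound-induced cytotoxicity (CCIC50) measured by MTS staining at OD 492 nm, in parallel with the HIV-1 IIIB antiviral MTS readout in the same cell line.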

[2] = Cytotoxicity against human MT4 cells after 5 days by MTS assay; type: cell-based; settings: read-out: CCIC50; outline: as §1
[3] = Inhibition of HIV recombinant integrase strand transfer assay; design: species or system Human immunodeficiency virus
Outline: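 Recombinant integrase (2 µM) preassembled with biotinylated donor DNA on streptavidin SPA beads (MOPS pH 7.2, MgCl₂, DTT, 5 min, 37 °C), then washed. Compound in DMSO (6.7% final) preincubated 60 min at 37 °C. [³H] target DNA added at 7 nM final, strand transfer run 25-45 min at 37 °C, EDTA quench, SPA readout. Mean ± standard error.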

[4] = Therapeutic index, ratio of CCIC50 for human MT4 cells to IC50 for HIV1 3B; type: cell-based; outline: as §1
[5] = system: Human immunodeficiency virus; assay: Antiviral activity against pseudotype HIV after 2 days in presence 40 mg/mL human serum albumin; type: functional, organism-based; settings: Human immunodeficiency virus 1, 48 h
Outline: (§2)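 Pseudotyped HIV luciferase assay in 293T cells (2 × 10^4 per well), 2 days at 37 °C in DMEM + 10% FCS, luminescence read-out. Run with and without added serum protein, 40 mg/mL HSA. Line 5 is the ratio of the IC50 with HSA to the IC50 without.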

[6] = system: Human immunodeficiency virus 1; assay: Antiviral activity against HIV1 3B infected in human MT4 cells assessed as inhibition of virus-induced cytopathic effect after 5 days by MTS method; type: functional, organism-based; settings: Human immunodeficiency virus 1, 3B, MT4, 120 h
Outline: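 HIV-1 IIIB infection of MT-4 cells (HTLV-1 transformed) for 1 h at 37 °C, 5% CO2. Cells then added to compounds prediluted in RPMI with FBS and gentamicin; final assay medium had 15% FBS and 10% T-cell growth factor. Incubated 5 days at 37 °C. Virus-induced cytopathic effect read by MTS staining, OD 492 nm. Cytotoxicity measured in parallel.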

[7] = system: Human immunodeficiency virus; assay: Antiviral activity against pseudotype HIV after 2 days in absence of human serum albumin; type: functional, organism-based; settings: Human immunodeficiency virus 1, 48 h
Outline: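 VSV-G-pseudotyped HIV vector carrying luciferase, harvested from transfected 293T cells. Target 293T cells (2 × 10^4 per well) mixed with vector at about 100K CPM and plated onto compounds in DMEM + 10% FCS. Incubated 2 days at 37 °C, 5% CO2. Luciferase read by Steady Glo luminescence. Values are means ± standard error (N > 1).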

[8] = Oral bioavailability in non fasted CD rat at 5 mg/kg; type: ADME, organism-based; settings: in vivo
Outline: (§3)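 Male CD rats, n = 2 per arm, dosed 5 mg/kg po (5 mL/kg) in 10% DMSO/15% Solutol/75% 0.05 M […]. Fasted arm had food removed the evening before and returned 4 h post-dose; other arm nonfasted. Cannula blood sampled over 24 h, EDTA plasma by LC/MS/MS. Bioavailability referenced to the 1 mg/kg iv arm.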

Rattus norvegicus = assay: Hepatic blood flow in CD rat at 1 mg/kg, iv; type: ADME, organism-based, Liver; design: dose 1 mg/kg, route intravenous; settings: in vivo
[9] = Volume of distribution at steady state in CD rat at 1 mg/kg, iv; type: ADME, organism-based; design: dose 1 mg/kg, route intravenous; settings: in vivo, read-out: Vdss
Outline: (§4)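 Male CD rats, n = 2, given 1 mg/kg iv (1 mL/kg, fasted) in 10% DMSO/15% Solutol/75% 0.05 M […]. Blood drawn via implanted venous cannula at timed intervals over 24 h, EDTA plasma analysed by LC/MS/MS.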

[10] = system: Human immunodeficiency virus 1; assay: Antiviral activity against HIV1 3B infected in human MT4 cells assessed as inhibition of virus-induced cytopathic effect albumin after 5 days by MTS method in presence of 40 mg/mL human serum albumin; type: functional, organism-based; settings: Human immunodeficiency virus 1, 3B, MT4, 120 h
Outline: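 HIV-1 IIIB infection of MT-4 cells for 1 h at 37 °C, then cells added to prediluted compounds in RPMI with 15% FBS, 10% T-cell growth factor, 10 µg/mL gentamicin, plus 40 mg/mL HSA. 5 days at 37 °C, 5% CO₂. Cytopathic effect read by MTS staining at OD 492 nm. Mean ± standard error where N > 1.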

[11] = Oral bioavailability in fasted CD rat at 5 mg/kg; type: ADME, organism-based; settings: in vivo; outline: as §3
[12] = Clearance in CD rat at 1 mg/kg, iv; type: ADME, organism-based; design: dose 1 mg/kg, route intravenous; settings: in vivo; outline: as §4
[13] = system: Human immunodeficiency virus 1; assay: Ratio of IC50 for HIV1 3B in presence of human serum albumin to IC50 for HIV1 3B in absence of human serum albumin; type: functional
Outline: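 MT-4/HIV-1 IIIB MTS cytopathic-effect assay, 5 days at 37 °C, run in standard medium and again with 40 mg/mL HSA added. The ratio compares the IC50 with HSA to the IC50 without.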

[14] = system: Human immunodeficiency virus; assay: Ratio of IC50 for pseudotype HIV in presence of human serum albumin to IC50 for pseudotype HIV in absence of human serum albumin; type: functional; outline: as §2
MT4 [15] = assay: Cytotoxicity against human MT4 cells up to 8 to 10 uM after 5 days by MTS assay; type: cell-based; settings: mt4, 120 h; outline: as §1

Structure (SMILES) | Activity (MT4 [1]) | CC50 at 120 h [2] | pIC50 [3] | pIC50 [5] | pIC50 [6] | pIC50 [7] | other results
CNC(=O)c1c(O)c2ncc(Cc3ccc(F)cc3)cc2[nH]c1=O | Non-toxic | > 8000 nM | 8.22 | 6.92 | 7.52 | 8.47 | selectivity ratio [4]: > 100
COCCNC(=O)c1c(O)c2ncc(Cc3ccc(F)cc3)cc2n(C)c1=O |  | > 20000 nM | 8.40 | 7.30 | 8.30 | 8.70 | bioavailability [8]: 20%; QH (Rattus norvegicus): 20%; Vd [9]: 0.6 L/kg; pIC50 [10]: 7.32; bioavailability [11]: 25%; clearance [12]: 11.8 mL/min/kg; Ratio IC50 [13]: <10
NC(=O)c1c(O)c2ncc(Cc3ccc(F)cc3)cc2[nH]c1=O |  |  | 7.35 | 6.18 |  | 7.18 | Ratio IC50 [14]: 10
CCOC(=O)c1c(O)c2ncc(Cc3ccccc3)cc2[nH]c1=O |  | 103000 nM | 8.52 |  | < 4.40 | 5.43 | 
COC(=O)c1c(O)c2ncc(Cc3ccccc3)cc2[nH]c1=O |  | > 125000 nM | 8.10 |  | < 3.90 | 4.85 | 
CCOC(=O)c1c(O)c2ncc(Cc3ccc(F)cc3)cc2n(CC2CC2)c1=O |  |  | 7.82 |  |  | 6.45 | 
CC(C)CNC(=O)c1c(O)c2ncc(Cc3ccc(F)cc3)cc2[nH]c1=O | Non-toxic | 7000 nM | 8.22 | 5.60 | 7.17 | 8.40 | selectivity ratio [4]: > 100
CCOC(=O)c1c(O)c2ncc(Cc3ccc(F)cc3)cc2n(C)c1=O |  | 6000 nM | 8.22 | 4.92 | 5.89 | 7.11 | 
CNC(=O)c1c(O)c2ncc(Cc3ccc(F)cc3)cc2n(C)c1=O | Non-toxic | 20000 nM | 8.39 | 7.24 | 7.96 | 8.85 | 
COCCNC(=O)c1c(O)c2ncc(Cc3ccc(F)cc3)cc2[nH]c1=O |  | > 8000 nM | 8.30 | 7.44 | 7.44 | 8.38 | Activity (MT4 [15]): Non-toxic
O=C(NC1CC1)c1c(O)c2ncc(Cc3ccc(F)cc3)cc2[nH]c1=O | Non-toxic | > 8000 nM | 8.00 | < 4.85 | 7.11 | 8.10 | selectivity ratio [4]: > 100
COCCNC(=O)c1c(O)c2ncc(Cc3ccccc3)cc2[nH]c1=O |  | > 10000 nM | 8.15 | 7.23 | 7.04 | 7.85 | Activity (MT4 [15]): Non-toxic
COC(=O)c1c(O)c2ncccc2[nH]c1=O |  | > 125000 nM | < 3.30 |  | < 3.90 | < 4.85 | 
CCOC(=O)c1c(O)c2ncc(Cc3ccc(F)cc3)cc2n(CC(C)C)c1=O |  |  | 7.66 |  |  | 6.81 | 
CCOC(=O)c1c(O)c2ncc(Cc3ccc(F)cc3)cc2[nH]c1=O |  |  | 7.89 |  | 5.92 | 5.92 | 
CCNC(=O)c1c(O)c2ncc(Cc3ccc(F)cc3)cc2n(C)c1=O | Non-toxic | > 50000 nM | 8.40 | 6.18 | 8.46 | 8.80 | pIC50 [10]: 5.40
